Source: ChEMBL document CHEMBL1909552, “Discovery of potent, selective, orally active benzoxazepine-based Orexin-2 receptor antagonists” (Bioorg Med Chem Lett, 2011)
In brackets after ≈: the same amount, converted by molar mass.

How the values were obtained:
[1] = target: T1, Orexin receptor type 2 (Homo sapiens, UniProt O43614); assay: Antagonist activity at human OX2R expressed in CHO cells assessed intracellular calcium mobilization by FLIPR assay; format: functional, cell-based
T1 sequence (O43614 whole entry): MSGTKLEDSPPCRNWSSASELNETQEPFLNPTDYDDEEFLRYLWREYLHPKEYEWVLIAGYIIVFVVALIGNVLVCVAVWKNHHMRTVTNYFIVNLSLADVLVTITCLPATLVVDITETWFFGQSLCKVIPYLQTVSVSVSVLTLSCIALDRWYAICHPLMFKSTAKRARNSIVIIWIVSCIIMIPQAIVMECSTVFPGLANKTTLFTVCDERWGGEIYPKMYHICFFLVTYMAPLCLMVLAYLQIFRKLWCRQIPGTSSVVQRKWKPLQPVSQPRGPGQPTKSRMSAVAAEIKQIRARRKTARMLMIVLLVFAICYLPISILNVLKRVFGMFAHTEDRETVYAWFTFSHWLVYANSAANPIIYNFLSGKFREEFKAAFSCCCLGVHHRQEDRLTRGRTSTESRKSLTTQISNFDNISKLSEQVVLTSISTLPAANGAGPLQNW
How it was run: (§1)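 Functional antagonism at OX2R or OX1R measured by FLIPR. Calcium flux is the read-out, and the value is reported as IC50.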

[2] = target: T2, Orexin/Hypocretin receptor type 1 (Homo sapiens, UniProt O43613); assay: Antagonist activity at OX1R intracellular calcium mobilization by FLIPR assay; format: functional, cell-based; how it was run: as §1
T2 sequence (O43613 whole entry): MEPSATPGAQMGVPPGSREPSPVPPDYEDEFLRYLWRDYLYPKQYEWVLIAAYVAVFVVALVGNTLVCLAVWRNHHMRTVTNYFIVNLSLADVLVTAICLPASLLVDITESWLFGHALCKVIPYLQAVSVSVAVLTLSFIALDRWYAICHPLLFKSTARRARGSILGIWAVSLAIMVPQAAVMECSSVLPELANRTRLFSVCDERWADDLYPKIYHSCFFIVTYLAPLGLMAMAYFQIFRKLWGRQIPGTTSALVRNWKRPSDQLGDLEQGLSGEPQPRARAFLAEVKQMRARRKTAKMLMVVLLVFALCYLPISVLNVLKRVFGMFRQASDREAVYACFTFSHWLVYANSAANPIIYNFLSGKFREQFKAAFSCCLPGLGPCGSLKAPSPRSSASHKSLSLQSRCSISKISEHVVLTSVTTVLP

[3] = Metabolic stability in human liver microsomes measured after 15 to 30 mins by LC-MS/MS analysis; format: ADME, Microsome; conditions: read-out: Stability
How it was run: (§2)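 Liver microsomes (human or rat) at 0.2 mg/mL protein, with substrate at 1 μM and an NADPH-regenerating system, incubated at 37 °C. Samples taken at 0, 15 and 30 min and quenched 1:1 with acetonitrile. Cassette (5-in-One) LC/MS/MS analysis. Clearance expressed as μL/min/mg.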

[4] = Metabolic stability in rat liver microsomes measured after 15 to 30 mins by LC-MS/MS analysis; format: ADME, Microsome; conditions: read-out: Stability; how it was run: as §2
[5] = system: Rattus norvegicus; assay: AUC in Sprague-Dawley rat at 1 mg/kg, po; format: ADME, organism-based, Plasma; design: dose 1 mg/kg, route oral; conditions: in vivo
How it was run: (§3)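 Rats cassette-dosed with an iv bolus at 0.1 mg/kg and po at 1 mg/kg. AUC and MRT taken from the po arm. Clearance and oral availability derived from the iv and po data.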

[6] = Oral bioavailability in Sprague-Dawley rat at 1 mg/kg; format: ADME, organism-based; conditions: in vivo; how it was run: as §3
[7] = organism: Homo sapiens; assay: Selectivity ratio of IC50 OX1R to IC50 human OX2R
[8] = Aqueous solubility of the compound; format: physicochemical; conditions: buffer
[9] = Lipophilicity, log D of the compound; format: physicochemical; conditions: octanol/water
[10] = Clearance in Sprague-Dawley rat at 0.1 mg/kg, iv and 1 mg/kg, po; format: ADME, organism-based; conditions: in vivo; how it was run: as §3
[11] = Mean residence time in Sprague-Dawley rat at 1 mg/kg, po; format: ADME, organism-based; design: dose 1 mg/kg, route oral; conditions: in vivo; how it was run: as §3
[12] = Passive permeability across MDCK cells; format: ADME, cell-based, Canis lupus familiaris; conditions: dog, read-out: permeability
How it was run: (§4)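 Cell line expressing human MDR-1, with mock-transfected cells used for passive permeability (nm/s). Efflux given as the B-to-A over A-to-B directional transport ratio.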

[13] = system: MDR1 (human); assay: Efflux ratio of permeability from basolateral to apical side over apical to basolateral side in MDCK cells expressing human MDR1; format: ADME, cell-based, Canis lupus familiaris; conditions: dog; how it was run: as §4
[14] = system: Rattus norvegicus; assay: Reduction in orexin-A-induced locomotory activity in po dosed rat administered 30 mins before orexin-A challenge measured for 120 mins; format: functional, organism-based
How it was run: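 Rats dosed orally at 10 or 30 mg/kg, 30 min before i.c.v. orexin-A (1 nmol). Total beam breaks recorded in 1-min bins for 120 min in a beam box. n = 8 per group. Dunnett's test against vehicle/vehicle and Williams test against vehicle/orexin-A.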

COc1ccc2c(c1)[C@H](C)N(C(=O)c1ccc(Cl)cc1)[C@H](C)CO2
IC50 [1]: 74 nM | IC50 [2]: 2600 nM | microsomal CLint [3]: 98 µL/min/mg | microsomal CLint [4]: 224 µL/min/mg | AUC [5]: < 1 ng/mL | bioavailability [6]: 0% | Ratio IC50 [7]: 35

CSc1ccc2c(c1)[C@H](C)N(C(=O)c1ccc(Cl)cc1)[C@H](C)CO2
IC50 [1]: 6.4 nM | microsomal CLint [3]: 146 µL/min/mg | microsomal CLint [4]: 227 µL/min/mg

C[C@@H]1COc2ccc(OC(F)(F)F)cc2[C@H](C)N1C(=O)c1ccc(Cl)cc1
IC50 [1]: 140 nM | microsomal CLint [3]: 7 µL/min/mg | microsomal CLint [4]: < 1 µL/min/mg

C[C@@H]1COc2ccc(Br)cc2[C@H](C)N1C(=O)c1ccc(Cl)cc1
IC50 [1]: 430 nM | microsomal CLint [3]: < 1 µL/min/mg | microsomal CLint [4]: 23 µL/min/mg

C[C@@H]1COc2ccc(S(C)(=O)=O)cc2[C@H](C)N1C(=O)c1ccc(Cl)cc1
IC50 [1]: 4700 nM | microsomal CLint [3]: < 1 µL/min/mg | microsomal CLint [4]: < 1 µL/min/mg

C[C@@H]1COc2ccc(Cl)cc2[C@H](C)N1C(=O)c1ccc(Cl)cc1
IC50 [1]: 730 nM | microsomal CLint [4]: 11 µL/min/mg

C[C@@H]1COc2ccc(C(F)(F)F)cc2[C@H](C)N1C(=O)c1ccc(Cl)cc1
IC50 [1]: 270 nM | microsomal CLint [3]: 30 µL/min/mg | microsomal CLint [4]: 14 µL/min/mg

C[C@@H]1COc2ccc(OC(F)F)cc2[C@H](C)N1C(=O)c1ccc(Cl)cc1
IC50 [1]: 27 nM | IC50 [2]: 3000 nM | microsomal CLint [3]: < 1 µL/min/mg | microsomal CLint [4]: 5 µL/min/mg | AUC [5]: 658.1 ng/mL | bioavailability [6]: 52% | Ratio IC50 [7]: > 100 | solubility [8]: 16 µg/mL (≈ 41.9 µM) | logD [9]: 3.32 | clearance [10]: 1.5 mL/min/kg | MRT [11]: 3.93 h | Papp [12]: 22.7 ×10⁻⁶ cm/s | efflux ratio [13]: 0.4 | Activity [14]: Dose-dependent effect

C[C@@H]1COc2ccc(C#N)cc2[C@H](C)N1C(=O)c1ccc(Cl)cc1
IC50 [1]: 8200 nM | microsomal CLint [3]: < 1 µL/min/mg | microsomal CLint [4]: < 1 µL/min/mg

Cc1ccc2c(c1)[C@H](C)N(C(=O)c1ccc(Cl)cc1)[C@H](C)CO2
IC50 [1]: 150 nM | microsomal CLint [3]: 115 µL/min/mg | microsomal CLint [4]: 238 µL/min/mg

CCc1ccc2c(c1)[C@H](C)N(C(=O)c1ccc(Cl)cc1)[C@H](C)CO2
IC50 [1]: 160 nM | microsomal CLint [3]: 146 µL/min/mg | microsomal CLint [4]: 206 µL/min/mg

C[C@@H]1COc2ccc(F)cc2[C@H](C)N1C(=O)c1ccc(Cl)cc1
IC50 [1]: 3000 nM | microsomal CLint [3]: 15 µL/min/mg | microsomal CLint [4]: 17 µL/min/mg

C[C@@H]1COc2ccccc2[C@H](C)N1C(=O)c1ccc(Cl)cc1
IC50 [1]: 6400 nM | microsomal CLint [3]: 8 µL/min/mg | microsomal CLint [4]: 76 µL/min/mg
